Data on 13 compounds can be found in ChEMBL document CHEMBL4325864, “Discovery of new potent protein arginine methyltransferase 5 (PRMT5) inhibitors by assembly of key pharmacophores from known inhibitors” (Bioorg Med Chem Lett, 2018).

Assay [1] addresses T1, PRMT5/MEP50 complex (Homo sapiens, UniProt O14744). Kind of assay: Inhibition of recombinant human N-terminal FLAG-tagged PRMT5 (2 to end residues) /human N-terminal His-tagged MEP50 (2 to end residues) expressed in HEK293F cells pretreated for 15 mins followed by substrate and [3H]-SAM addition measured after 60 mins by scintillation proximity assay. In kind it is cell-based. In a few lines:
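PRMT5 enzymatic inhibition measured by radiometric scintillation proximity assay; IC50 determined.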

In assay [2] the target is T2, Protein arginine N-methyltransferase 5 (Homo sapiens, UniProt O14744). Briefly: Inhibition of PRMT5 (unknown origin).
The next assay deals with SUD4. Briefly: Antiproliferative activity against human SU-DHL4 cells after 4 days by cell titer-glo luminescent cell viability assay. The conditions noted are these: SU-DHL-4, 96 h.
In assay [3] the test system is KARPAS-422. Briefly: Induction of apoptosis in human KARPAS422 cells assessed as apoptotic cells at 8 uM after 48 hrs by AnnexinV-FITC staining-based flow cytometric analysis (reference value: 4.08%). The format is functional.
Assay [4] has as its system KARPAS-422. Briefly: Cell cycle arrest in human KARPAS422 cells assessed as accumulation of cells at G2/M phase at 16 uM after 48 hrs by propidium iodide staining-based flow cytometric analysis (reference value: 12.64%). The format is functional.
The test system of assay [5] is KARPAS-422. Kind of assay: Cell cycle arrest in human KARPAS422 cells assessed as accumulation of cells at G1 phase at 16 uM after 48 hrs by propidium iodide staining-based flow cytometric analysis (reference value: 39.56%). The format is functional.
For assay [6], the system named is KARPAS-422. Kind of assay: Induction of apoptosis in human KARPAS422 cells assessed as necrotic cells at 16 uM after 48 hrs by AnnexinV-FITC staining-based flow cytometric analysis (reference value: 3.20%). The format is functional.
Assay [7] relates to KARPAS-422. Briefly: Cell cycle arrest in human KARPAS422 cells assessed as accumulation of cells at G1 phase at 8 uM after 48 hrs by propidium iodide staining-based flow cytometric analysis (reference value: 39.56%). In kind it is functional.
Assay [8] concerns the target T2, Protein arginine N-methyltransferase 5. Briefly: Non-competitive inhibition of recombinant human N-terminal FLAG-tagged PRMT5 (2 to end residues) /human N-terminal His-tagged MEP50 (2 to end residues) expressed in HEK293F cells pretreated for 15 mins followed by fixed peptide substrate and varying [3H]-SAM addition measured after 60 mins by scintillation proximity assay. The format is cell-based. The procedure, abridged: (§1)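 Mode of inhibition: IC50 values determined by radiometric scintillation proximity assay in the presence of various concentrations of peptide substrate and SAM; experiments performed in triplicate.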

For assay [9], the system named is KARPAS-422. Kind of assay: Cell cycle arrest in human KARPAS422 cells assessed as accumulation of cells at G2/M phase at 4 uM after 48 hrs by propidium iodide staining-based flow cytometric analysis (reference value: 12.64%). The format is functional.
Assay [10] concerns KARPAS-422. Briefly: Induction of apoptosis in human KARPAS422 cells assessed as apoptotic cells at 4 uM after 48 hrs by AnnexinV-FITC staining-based flow cytometric analysis (reference value: 4.08%). In kind it is functional.
For assay [11], the target named is T2, Protein arginine N-methyltransferase 5. Briefly: Inhibition of PRMT5 in human KARPAS422 cells assessed as decrease in symmetric arginine dimethylation of SmD3 after 4 days by Western blot analysis. The format is cell-based. The conditions noted are these: in the assay text read “after 72 h” for “after 4 days”. The procedure, abridged: (§2)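 KARPAS-422 and SU-DHL-4 cells treated across a concentration range; symmetric arginine dimethylation of SmD3 detected by Western blot with symmetric dimethyl arginine (SDMA) antibody.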

In assay [12] the target is Protein arginine N-methyltransferase 1 (Homo sapiens, UniProt Q99873). Briefly: Inhibition of PRMT1 (unknown origin) pretreated for 15 mins followed by substrate and [3H]-SAM addition measured after 60 mins by scintillation proximity assay. In a few lines: (§3)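 PRMT1 and PRMT4 enzyme-inhibition assays used to assess selectivity; IC50 values determined for each enzyme.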

Assay [13] deals with T2, Protein arginine N-methyltransferase 5. Briefly: Inhibition of PRMT5 in human SU-DHL4 cells assessed as decrease in symmetric arginine dimethylation of SmD3 after 4 days by Western blot analysis. In kind it is cell-based. The conditions noted are these: in the assay text read “after 72 hrs” for “after 4 days”. The procedure, abridged:
as §2

Assay [14] deals with KARPAS-422. Briefly: Antiproliferative activity against human KARPAS422 cells after 4 days by cell titer-glo luminescent cell viability assay. The note with it: KARPAS-422, 96 h.
Assay [15] addresses T2, Protein arginine N-methyltransferase 5. Kind of assay: Competitive inhibition of recombinant human N-terminal FLAG-tagged PRMT5 (2 to end residues) /human N-terminal His-tagged MEP50 (2 to end residues) expressed in HEK293F cells pretreated for 15 mins followed by varying peptide substrate and fixed [3H]-SAM addition measured after 60 mins by scintillation proximity assay. In kind it is cell-based. The procedure, abridged:
as §1

The test system of assay [16] is KARPAS-422. Kind of assay: Cell cycle arrest in human KARPAS422 cells assessed as accumulation of cells at S phase at 8 uM after 48 hrs by propidium iodide staining-based flow cytometric analysis (reference value: 47.8%). The format is functional.
Another assay has as its system Pfeiffer. Briefly: Antiproliferative activity against human Pfeiffer cells after 4 days by cell titer-glo luminescent cell viability assay. The note with it: 96 h.
Assay [17] relates to KARPAS-422. Briefly: Induction of apoptosis in human KARPAS422 cells assessed as necrotic cells at 8 uM after 48 hrs by AnnexinV-FITC staining-based flow cytometric analysis (reference value: 3.20%). The format is functional.
Assay [18] has as its system KARPAS-422. Briefly: Induction of apoptosis in human KARPAS422 cells assessed as viable cells at 16 uM after 48 hrs by AnnexinV-FITC staining-based flow cytometric analysis (reference value: 91.3%). The note with it: KARPAS-422, 48 h, read-out: Activity. In kind it is functional.
Assay [19] deals with KARPAS-422. Briefly: Cell cycle arrest in human KARPAS422 cells assessed as accumulation of cells at G1 phase after 48 hrs by propidium iodide staining-based flow cytometric analysis. The format is functional.
The test system of assay [20] is KARPAS-422. Briefly: Induction of apoptosis in human KARPAS422 cells assessed as necrotic cells at 4 uM after 48 hrs by AnnexinV-FITC staining-based flow cytometric analysis (reference value: 3.20%). The format is functional.
Assay [21] concerns KARPAS-422. Briefly: Cell cycle arrest in human KARPAS422 cells assessed as accumulation of cells at G2/M phase at 8 uM after 48 hrs by propidium iodide staining-based flow cytometric analysis (reference value: 12.64%). In kind it is functional.
For assay [22], the system named is KARPAS-422. Briefly: Cell cycle arrest in human KARPAS422 cells assessed as accumulation of cells at S phase at 16 uM after 48 hrs by propidium iodide staining-based flow cytometric analysis (reference value: 47.8%). In kind it is functional.
Assay [23] concerns KARPAS-422. Kind of assay: Induction of apoptosis in human KARPAS422 cells assessed as viable cells at 4 uM after 48 hrs by AnnexinV-FITC staining-based flow cytometric analysis (reference value: 91.3%). The format is functional. The note with it: KARPAS-422, 48 h, read-out: Activity.
In assay [24] the test system is KARPAS-422. Briefly: Induction of apoptosis in human KARPAS422 cells after 48 hrs by AnnexinV-FITC staining-based flow cytometric analysis. In kind it is functional, cell-based.
Assay [25] concerns KARPAS-422. Kind of assay: Cell cycle arrest in human KARPAS422 cells assessed as accumulation of cells at S phase at 4 uM after 48 hrs by propidium iodide staining-based flow cytometric analysis (reference value: 47.8%). The format is functional.
The subject of assay [26] is KARPAS-422. Kind of assay: Induction of apoptosis in human KARPAS422 cells assessed as apoptotic cells at 16 uM after 48 hrs by AnnexinV-FITC staining-based flow cytometric analysis (reference value: 4.08%). In kind it is functional.
Assay [27] deals with T1, PRMT5/MEP50 complex. Briefly: Binding affinity to PRMT5 (unknown origin)/MEP50 (unknown origin) by SPR assay. In kind it is protein-complex assay. The procedure, abridged:
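Direct binding to PRMT5 measured by surface plasmon resonance; equilibrium dissociation constant (KD) derived.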

Assay [28] deals with KARPAS-422. Briefly: Induction of apoptosis in human KARPAS422 cells assessed as viable cells at 8 uM after 48 hrs by AnnexinV-FITC staining-based flow cytometric analysis (reference value: 91.3%). The note with it: KARPAS-422, 48 h, read-out: Activity. In kind it is functional.
For assay [29], the target named is T3, Histone-arginine methyltransferase CARM1 (Homo sapiens, UniProt Q86X55).
T3 sequence (Q86X55 whole entry): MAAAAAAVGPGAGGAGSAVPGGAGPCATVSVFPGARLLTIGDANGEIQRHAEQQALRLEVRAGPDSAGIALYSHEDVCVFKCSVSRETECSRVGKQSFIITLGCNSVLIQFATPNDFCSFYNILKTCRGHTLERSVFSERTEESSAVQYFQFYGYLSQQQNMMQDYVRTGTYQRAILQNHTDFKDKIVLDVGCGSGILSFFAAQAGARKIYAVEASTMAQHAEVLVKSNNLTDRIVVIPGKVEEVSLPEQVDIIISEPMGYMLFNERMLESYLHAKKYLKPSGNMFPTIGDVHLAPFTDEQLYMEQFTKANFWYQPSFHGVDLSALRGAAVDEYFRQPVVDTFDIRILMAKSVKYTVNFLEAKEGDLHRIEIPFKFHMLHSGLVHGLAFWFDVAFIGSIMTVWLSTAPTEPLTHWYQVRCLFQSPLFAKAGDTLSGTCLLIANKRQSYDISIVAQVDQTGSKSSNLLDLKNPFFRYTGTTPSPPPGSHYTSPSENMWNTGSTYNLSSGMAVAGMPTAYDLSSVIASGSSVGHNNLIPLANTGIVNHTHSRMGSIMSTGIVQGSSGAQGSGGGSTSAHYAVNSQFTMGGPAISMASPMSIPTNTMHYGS
Kind of assay: Inhibition of PRMT4 (unknown origin) pretreated for 15 mins followed by substrate and [3H]-SAM addition measured after 60 mins by scintillation proximity assay. The procedure, abridged: as §3

The subject of a further assay is MV4-11. Briefly: Antiproliferative activity against human MV4-11 cells after 4 days by cell titer-glo luminescent cell viability assay. The note with it: MV4-11, 96 h.
The subject of assay [30] is KARPAS-422. Briefly: Cell cycle arrest in human KARPAS422 cells assessed as accumulation of cells at G1 phase at 4 uM after 48 hrs by propidium iodide staining-based flow cytometric analysis (reference value: 39.56%). The format is functional.

pIC50, pKd: −log10 of the molar value. Active and inactive are the calls of the source. No cut-off for these calls is given here.

T2 sequence (O14744 whole entry): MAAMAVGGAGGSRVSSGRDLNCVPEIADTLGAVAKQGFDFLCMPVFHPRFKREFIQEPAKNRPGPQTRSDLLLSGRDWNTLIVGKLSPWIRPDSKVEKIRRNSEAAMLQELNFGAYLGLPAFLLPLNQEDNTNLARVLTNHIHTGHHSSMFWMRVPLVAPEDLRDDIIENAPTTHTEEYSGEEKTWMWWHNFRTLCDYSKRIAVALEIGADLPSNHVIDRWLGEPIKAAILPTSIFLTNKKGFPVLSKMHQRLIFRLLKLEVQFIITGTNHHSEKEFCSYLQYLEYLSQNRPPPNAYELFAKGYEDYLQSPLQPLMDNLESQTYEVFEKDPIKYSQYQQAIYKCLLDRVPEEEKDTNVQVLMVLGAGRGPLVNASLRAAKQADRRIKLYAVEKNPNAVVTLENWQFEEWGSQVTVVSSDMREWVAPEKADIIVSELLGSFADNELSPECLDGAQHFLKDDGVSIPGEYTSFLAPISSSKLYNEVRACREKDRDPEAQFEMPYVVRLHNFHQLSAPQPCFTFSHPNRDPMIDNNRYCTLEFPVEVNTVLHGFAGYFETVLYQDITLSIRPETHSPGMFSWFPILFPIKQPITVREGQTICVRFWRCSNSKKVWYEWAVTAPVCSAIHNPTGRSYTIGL
T1 sequence (O14744 whole entry): as above
T1 sequence (Q9BQA1 whole entry, further chain): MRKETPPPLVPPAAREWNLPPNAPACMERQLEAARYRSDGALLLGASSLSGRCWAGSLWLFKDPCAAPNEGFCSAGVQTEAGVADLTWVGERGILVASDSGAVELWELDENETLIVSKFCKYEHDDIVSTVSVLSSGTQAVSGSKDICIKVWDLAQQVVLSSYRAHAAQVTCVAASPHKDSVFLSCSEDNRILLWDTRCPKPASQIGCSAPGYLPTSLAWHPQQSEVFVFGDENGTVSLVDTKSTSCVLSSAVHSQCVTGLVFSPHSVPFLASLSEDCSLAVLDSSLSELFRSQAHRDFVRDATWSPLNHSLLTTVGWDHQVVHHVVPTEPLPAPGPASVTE
Protein arginine N-methyltransferase 1, sequence (Q99873 whole entry): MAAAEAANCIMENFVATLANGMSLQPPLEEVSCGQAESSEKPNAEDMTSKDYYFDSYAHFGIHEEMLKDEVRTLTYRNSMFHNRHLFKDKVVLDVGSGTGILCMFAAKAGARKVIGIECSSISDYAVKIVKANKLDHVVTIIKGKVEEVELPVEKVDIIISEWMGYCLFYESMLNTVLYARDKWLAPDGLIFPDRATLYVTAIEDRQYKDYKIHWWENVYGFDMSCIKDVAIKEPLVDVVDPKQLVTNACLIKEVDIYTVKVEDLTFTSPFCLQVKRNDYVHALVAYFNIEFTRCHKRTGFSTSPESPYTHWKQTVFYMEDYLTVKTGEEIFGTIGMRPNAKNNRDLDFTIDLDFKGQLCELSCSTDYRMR

Consider `COc1ccc(NC(=O)CCN2CCc3ccccc3C2)cc1`, for which, on PRMT5/MEP50 complex [1], the pIC50 was less than 4.00.
In assay [2], `O=C(NC[C@H]1C[C@@H]2CC[N@@]1C[C@@H]2CN1CCC(Cc2ccccc2)CC1)c1ccc2c(c1)OCO2` showed a pIC50 of 5.82.
For `O=C(CCN1CCc2ccccc2C1)Nc1ccccc1`, the pIC50 on PRMT5/MEP50 complex [1] was less than 4.00.
Same read-out and setting: then `O=C(CCN1CCc2ccccc2C1)Nc1cccc(OC(F)(F)F)c1`, with 4.20.
Still for that read-out and setting: then `Cc1ccc(NC(=O)CCN2CCc3ccccc3C2)c([N+](=O)[O-])c1`, with less than 4.00.
With `N#Cc1c(Br)cccc1NC(=O)CCN1CCc2ccccc2C1`, the pIC50 was 4.79 with SUD4; 5.57 at PRMT5/MEP50 complex [1]; less than 3.70 in [12]; 5.04 with KARPAS-422 [14]; 4.95 in the assay on Pfeiffer; less than 3.70 in assay [29]. The compound further had a pIC50 with MV4-11 of 4.90. Besides, the Activity is listed as 7.89% in the assay on KARPAS-422 [3]; 9.48% with KARPAS-422 [4]; 54.34% in the assay with KARPAS-422 [5]; 8.76% with KARPAS-422 [6]; 50.53% with KARPAS-422 [7]; 13.73% with KARPAS-422 [9]. The Activity with KARPAS-422 [10] is 4.66%; in the assay on KARPAS-422 [16] it was 37.72%; in the assay on KARPAS-422 [17], 2.93%; in the assay with KARPAS-422 [19], “Dose-dependent effect”; in the assay on KARPAS-422 [20], 2.35%; in the assay with KARPAS-422 [21], 11.75%. Also, the Activity in the assay with KARPAS-422 [22] is 36.18%; in the assay on KARPAS-422 [24] it was “Dose-dependent effect”; in the assay on KARPAS-422 [25] it was 41.52%; in the assay on KARPAS-422 [26], 23.1%; in the assay on KARPAS-422 [30], 44.75%. In addition, the inhibition result in assay [8] and in [15] was “Active” throughout. Further, the inhibition result in assay [11] was “Dose-dependent effect”. In assay [13], the inhibition result was “inactive”. Further, the viability at 16 µM in the assay with KARPAS-422 [18] was 66.3%. For the same compound, the viability at 4 µM in the assay with KARPAS-422 [23] came to 90.5%. Moreover, on PRMT5/MEP50 complex [27], the pKd was 4.97. For the same compound, in the assay with KARPAS-422 [28], the viability at 8 µM was 88.1%.
As for `O=C(NC[C@H](O)CN1CCc2ccccc2C1)c1cc(NC2COC2)ncn1`, the inhibition entry in [11] was “Dose-dependent effect”.
Turning to `CCOC(=O)c1ccc(NC(=O)CCN2CCc3ccccc3C2)cc1`, the pIC50 on PRMT5/MEP50 complex [1] was less than 4.00.
For the compound `COC(=O)c1cc(F)c(F)cc1NC(=O)CCN1CCc2ccccc2C1`, at PRMT5/MEP50 complex [1], the negative logarithm of the IC50 (pIC50) is less than 4.00.
Same read-out and setting: next, `O=C(CCN1CCc2ccccc2C1)NNC(=O)c1ccccc1`: 4.14; `COC(=O)c1ccccc1NC(=O)CN1CCc2ccccc2C1`: 4.22; `O=C(CCN1CCc2ccccc2C1)Nc1ccc(Oc2ccccc2)cc1`: less than 4.00.
For the compound `COC(=O)c1ccccc1NC(=O)CCCN1CCc2ccccc2C1`, the pIC50 at PRMT5/MEP50 complex [1] is 4.06.
